From ChEMBL document CHEMBL1138631, “Synthesis and amine transporter affinities of novel phenyltropane derivatives as potential positron emission tomography (PET) imaging agents” (Bioorg Med Chem Lett, 2004)

Columns and labels:
[1] = biological target: Monoamine transporters; Norepininephrine & dopamine (Rattus norvegicus) (UniProt P23977+Q9WTR4); experiment: Ratio of Ki for dopamine and norepinephrine transporters; format: protein assay
Procedure, shortened: (§1)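 Selectivity calculated as Ki at SERT or NET divided by Ki at DAT. Ki values came from radioligand competition assays with tritiated ligands selective for each transporter in rat forebrain tissue preparations. A ratio above 1.0 means preference for DAT.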

[2] = biological target: Monoamine transporters; serotonin & dopamine (Rattus norvegicus) (UniProt P31652+P23977); experiment: Ratio of Ki for dopamine and serotonin transporters; format: protein assay; procedure, shortened: as §1
[3] = biological target: Norepinephrine transporter (Rattus norvegicus, UniProt Q9WTR4); experiment: Displacement of [3H]-nisoxetine from norepinephrine transporter of rat cerebral corticex homogenate
Procedure, shortened: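 Competition binding in rat cerebral cortical homogenates incubated with 0.35 nM [3H]nisoxetine; Ki reported in nM.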

[4] = biological target: Sodium-dependent serotonin transporter (Rattus norvegicus, UniProt P31652); experiment: Displacement of [3H]cyanoimiprimine from serotonin transporter of rat cerebral cortical homogenate
Procedure, shortened: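 Rat cerebral cortical homogenates incubated with 0.71 nM [3H]cyanoimiprimine in a radioligand competition binding assay; affinity expressed as Ki in nM.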

[5] = biological target: Sodium-dependent dopamine transporter (Rattus norvegicus, UniProt P23977); experiment: Displacement of [3H]CIT from dopamine transporter of rat striatal homogenate
[6] = biological target: Sodium-dependent dopamine transporter (Homo sapiens, UniProt Q01959); experiment: Inhibition of [18F]PET binding to dopamine transporter of human brain
Sequence of Sodium-dependent dopamine transporter (Homo sapiens, UniProt Q01959) (Q01959 whole entry): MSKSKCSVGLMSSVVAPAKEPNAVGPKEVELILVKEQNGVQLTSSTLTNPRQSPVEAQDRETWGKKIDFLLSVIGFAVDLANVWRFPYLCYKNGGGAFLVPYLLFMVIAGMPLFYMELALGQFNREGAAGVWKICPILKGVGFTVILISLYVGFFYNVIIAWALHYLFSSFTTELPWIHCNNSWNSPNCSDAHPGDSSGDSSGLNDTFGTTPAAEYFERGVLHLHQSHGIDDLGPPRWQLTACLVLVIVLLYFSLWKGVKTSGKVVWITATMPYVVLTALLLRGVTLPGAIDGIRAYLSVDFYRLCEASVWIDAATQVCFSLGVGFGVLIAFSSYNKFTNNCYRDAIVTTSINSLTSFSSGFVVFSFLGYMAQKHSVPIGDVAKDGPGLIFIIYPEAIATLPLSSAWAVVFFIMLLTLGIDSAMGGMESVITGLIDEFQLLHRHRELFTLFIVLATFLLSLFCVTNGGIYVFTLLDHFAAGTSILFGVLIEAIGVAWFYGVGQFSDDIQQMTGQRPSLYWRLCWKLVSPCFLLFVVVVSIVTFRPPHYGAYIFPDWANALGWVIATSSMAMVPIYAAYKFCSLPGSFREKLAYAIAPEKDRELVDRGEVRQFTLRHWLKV

Sequence of Sodium-dependent dopamine transporter (Rattus norvegicus, UniProt P23977) (P23977 whole entry): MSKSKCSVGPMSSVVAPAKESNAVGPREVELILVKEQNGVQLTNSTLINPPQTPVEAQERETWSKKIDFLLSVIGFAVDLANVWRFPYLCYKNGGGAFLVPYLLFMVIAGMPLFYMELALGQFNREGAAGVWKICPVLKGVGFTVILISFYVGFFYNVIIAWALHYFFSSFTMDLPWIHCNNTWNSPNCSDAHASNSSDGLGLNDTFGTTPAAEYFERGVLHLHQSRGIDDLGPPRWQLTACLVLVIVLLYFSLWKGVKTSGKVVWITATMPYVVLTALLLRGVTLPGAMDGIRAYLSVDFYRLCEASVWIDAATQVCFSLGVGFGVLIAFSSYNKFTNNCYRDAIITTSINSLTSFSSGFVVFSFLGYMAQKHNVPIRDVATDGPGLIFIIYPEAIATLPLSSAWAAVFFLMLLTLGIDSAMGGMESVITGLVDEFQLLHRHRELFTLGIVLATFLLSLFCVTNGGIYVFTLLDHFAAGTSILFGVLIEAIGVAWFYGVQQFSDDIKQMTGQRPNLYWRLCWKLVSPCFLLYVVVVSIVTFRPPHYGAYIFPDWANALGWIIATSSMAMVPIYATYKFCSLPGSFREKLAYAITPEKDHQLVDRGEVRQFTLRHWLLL
Sequence of Monoamine transporters; serotonin & dopamine (Rattus norvegicus) (P23977 whole entry, looked up): as the sequence (P23977 whole entry) above
Sequence of Monoamine transporters; serotonin & dopamine (Rattus norvegicus) (P31652 whole entry, looked up): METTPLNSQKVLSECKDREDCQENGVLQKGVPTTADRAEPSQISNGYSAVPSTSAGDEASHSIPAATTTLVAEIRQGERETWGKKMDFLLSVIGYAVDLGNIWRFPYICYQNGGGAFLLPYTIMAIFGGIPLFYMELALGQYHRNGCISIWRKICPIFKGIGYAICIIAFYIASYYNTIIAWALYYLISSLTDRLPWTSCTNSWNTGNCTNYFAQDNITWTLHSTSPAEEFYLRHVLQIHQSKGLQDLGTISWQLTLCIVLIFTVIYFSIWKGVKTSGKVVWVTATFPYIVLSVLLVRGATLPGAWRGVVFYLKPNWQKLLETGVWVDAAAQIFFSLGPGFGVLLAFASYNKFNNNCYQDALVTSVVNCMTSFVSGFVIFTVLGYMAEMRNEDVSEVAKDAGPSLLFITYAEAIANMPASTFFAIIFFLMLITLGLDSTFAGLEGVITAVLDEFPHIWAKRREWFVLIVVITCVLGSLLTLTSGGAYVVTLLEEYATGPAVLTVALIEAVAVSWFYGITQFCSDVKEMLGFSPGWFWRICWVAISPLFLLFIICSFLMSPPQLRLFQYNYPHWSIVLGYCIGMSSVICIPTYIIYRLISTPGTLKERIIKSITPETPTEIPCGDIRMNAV
Sequence of Norepinephrine transporter (Q9WTR4 whole entry): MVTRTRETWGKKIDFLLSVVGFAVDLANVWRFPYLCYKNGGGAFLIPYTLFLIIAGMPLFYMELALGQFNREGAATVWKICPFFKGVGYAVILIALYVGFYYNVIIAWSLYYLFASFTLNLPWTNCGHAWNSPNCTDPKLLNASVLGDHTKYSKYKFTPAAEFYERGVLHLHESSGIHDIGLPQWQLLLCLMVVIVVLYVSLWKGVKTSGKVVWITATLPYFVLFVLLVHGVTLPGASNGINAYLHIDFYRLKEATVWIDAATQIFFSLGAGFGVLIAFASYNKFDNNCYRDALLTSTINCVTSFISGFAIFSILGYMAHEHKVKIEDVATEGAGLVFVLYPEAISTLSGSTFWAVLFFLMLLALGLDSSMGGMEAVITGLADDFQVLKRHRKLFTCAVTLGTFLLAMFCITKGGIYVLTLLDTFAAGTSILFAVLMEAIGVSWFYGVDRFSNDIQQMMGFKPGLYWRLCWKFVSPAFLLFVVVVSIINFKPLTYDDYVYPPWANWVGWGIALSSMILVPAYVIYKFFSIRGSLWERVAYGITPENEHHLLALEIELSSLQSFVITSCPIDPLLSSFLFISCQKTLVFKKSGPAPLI
Sequence of Sodium-dependent serotonin transporter (P31652 whole entry): as the sequence (P31652 whole entry, looked up) above

Compound | Selectivity [1] | Selectivity [2] | Ki [3] | Ki [4] | Ki [5] | Ki [6]
CN1C2CCC1C(C(=O)NCCF)C(c1ccc(I)cc1)C2 (stereo not given) | > 225 | 0.69 | > 10000 nM | 30.8 nM | 44.5 nM | –
CN1C2CCC1C(C(=O)OCCF)C(c1ccc(Br)cc1)C2 (stereo not given) | 120 | 2.19 | 280 nM | 5.1 nM | 2.33 nM | 5 nM
O=C(OCCF)C1C(c2ccc(Br)cc2)CC2CCC1N2CCCF (stereo not given) | 0.19 | 1.72 | 2.03 nM | 18.3 nM | 10.6 nM | –
CN1C2CCC1C(C(=O)OCCF)C(c1ccc(I)cc1)C2 (stereo not given) | 125 | 4.3 | 116 nM | 4.02 nM | – | –
O=C(OCCCF)C1C2CCC(CC1c1ccc(Br)cc1)N2 (stereo not given) | 12.3 | 0.42 | 8.85 nM | 0.3 nM | 0.72 nM | 5 nM
O=C(OCCF)C1C2CCC(CC1c1ccc(I)cc1)N2 (stereo not given) | – | 0.21 | – | 0.18 nM | 0.85 nM | 5 nM
COC(=O)C1C(c2ccc(Br)cc2)CC2CCC1N2CCCF (stereo not given) | 58.9 | 10.9 | – | – | – | –
COC(=O)C1C(c2ccc(Br)cc2)CC2CCC1N2C (stereo not given) | 0.02 | 0.06 | 15.3 nM | 4.95 nM | 0.3 nM | –
O=C(OCCF)C1C2CCC(CC1c1ccc(Br)cc1)N2 (stereo not given) | 26.7 | 0.42 | 15.2 nM | 0.24 nM | 0.57 nM | 5 nM
CN1C2CCC1C(C(=O)OCCCF)C(c1ccc(Br)cc1)C2 (stereo not given) | 128 | 1.5 | 244 nM | 2.86 nM | 1.91 nM | 5 nM
COC(=O)C1C2CCC(CC1c1ccc(Br)cc1)N2 (stereo not given) | – | – | 1.02 nM | 0.95 nM | 0.52 nM | –
CN1C2CCC1C(C(=O)NCCF)C(c1ccc(Br)cc1)C2 (stereo not given) | – | 1.51 | – | 38.7 nM | 25.7 nM | –
